In brackets after ≈: the same amount, converted by molar mass.
Legend:
[1] = tested on: MRSA1 (methicillin resistant S. aureus); assay: Zone of inhibition against MDR clinical isolate; format: cell-based; conditions: for Diameter of zone inhibition: MRSA1 clinical isolate, 15 μg mL^−1
[2] = tested on: K. pneumoniae (MDR clinical isolate); assay: Minimum bactericidal concentration; format: cell-based; conditions: >4 = bacteriostatic
S. pyogenes (ATCC 19615) = assay: Agar diffusion method, zone of inhibition; format: cell-based, Streptococcus pyogenes; conditions: for Diameter of zone inhibition: S. pyogenes (ATCC 19615), average of triplicate
S. aureus (ATCC 25923) = assay: Agar diffusion method, zone of inhibition; format: cell-based, Staphylococcus aureus; conditions: for Diameter of zone inhibition: S. aureus (ATCC 25923), average of triplicate
Summary of the method: (§1)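 Bacterial strains were tested by agar diffusion on nutrient agar (peptone 5 and meat extract 3 g L⁻¹ in distilled water, pH 7.0, 2% agar, autoclaved 121 °C for 20 min). Each test compound (1 mg) was dissolved in 1 mL DMSO and made up to 10 mL with sterile water (100 μg mL⁻¹ stock). The solution was placed in the agar, and inhibition zones were measured after 24 h incubation. Values are the mean of triplicate readings.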

VERO cells = assay: In vitro cytotoxicity, MTT assay; format: cell-based, African Green Monkey; conditions: normal VERO cells, 72 h, Table 4
[3] = tested on: K. pneumoniae (MDR clinical isolate); assay: Minimal inhibitory concentration; format: cell-based
Summary of the method: (§2)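 Broth microdilution against MDR clinical isolates: 80 μl Mueller–Hinton broth plus 20 μl tween 80 received 100 μl test compound, then two-fold serial dilution. Each well was inoculated with 100 μl of 0.5 McFarland suspension ([…]) and incubated covered at 35 ± 2 °C for 24 h. MIC is the lowest concentration inhibiting growth.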

P. fluorescens (S 97) = assay: Agar diffusion method, zone of inhibition; format: cell-based, Pseudomonas fluorescens
Summary of the method: as §1

[4] = tested on: K. pneumoniae (MDR clinical isolate); assay: Zone of inhibition against MDR clinical isolate; format: cell-based; conditions: for Diameter of zone inhibition: MDR K. pneumoniae clinical isolate, 15 μg mL^−1
C. albicans = assay: Agar diffusion method, zone of inhibition; format: cell-based, Candida albicans; conditions: for Diameter of zone inhibition: C. albicans, average of triplicate
Summary of the method: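 For agar diffusion against C. albicans, each test compound (1 mg) was dissolved in 1 mL DMSO and diluted to 10 mL with sterile water (100 μg mL⁻¹ stock). The solution was placed in the agar, and the inhibition zone diameter was read after 24 h. Values are the average of triplicate readings.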

Gram-negative bacteria = assay: Agar diffusion method; format: cell-based, P. phaseolicola (GSPB 2828) and P. fluorescens (S 97); conditions: summary of Table 1
Summary of the method: as §1

[5] = tested on: MRSA1 (methicillin resistant S. aureus); assay: Minimal inhibitory concentration; format: cell-based
Summary of the method: as §2

[6] = tested on: P. phaseolicola (GSPB 2828); assay: Agar diffusion method, zone of inhibition; format: cell-based, Pseudomonas phaseolicola; conditions: Pseudomonas, 24 h, read-out: Diameter of zone inhibition
Summary of the method: as §1

Gram-positive bacteria = assay: Agar diffusion method; format: cell-based, S. aureus (ATCC 25923) and S. pyogenes (ATCC 19615); conditions: summary of Table 1
Summary of the method: as §1

[7] = tested on: MRSA1 (methicillin resistant S. aureus); assay: Minimum bactericidal concentration; format: cell-based; conditions: MRSA; >4 = bacteriostatic
[8] = MDR K. pneumoniae clinical isolate, Table 2
[9] = Pseudomonas fluorescens, 24 h, read-out: Diameter of zone inhibition
[10] = Candida albicans, 24 h, read-out: Diameter of zone inhibition

## 2-(5-(4-Chlorophenyl)-6-cyano-2-(2-hydroxyphenyl)-7-imino-1,2-dihydro-[1,2,4]triazolo[1,5-a]pyrimidin-3(7H)-yl)propanoic acid [Compound 8a]
[1]
  Diameter of zone inhibition: 6 mm
[2]
  MIC index (MBC/MIC): > 4
S. pyogenes (ATCC 19615); 10 μg mL^−1, 24 h
  Diameter of zone inhibition: 12 mm
S. aureus (ATCC 25923); 10 μg mL^−1, 24 h
  Diameter of zone inhibition: 13 mm
S. aureus (ATCC 25923); 15 μg mL^−1, 24 h
  Diameter of zone inhibition: 20 mm
VERO cells
  CC50: 125 µg/mL
[3]; K. pneumoniae, Table 3
  MIC: 12.5 µg/mL
[3]; [8]
  MIC: 12.5 µg/mL
P. fluorescens (S 97); P. fluorescens (S 97), 15 μg mL^−1, 24 h, average of triplicate
  Diameter of zone inhibition: 29 mm
[4]
  Diameter of zone inhibition: 28 mm
C. albicans; 10 μg mL^−1, 24 h
  Diameter of zone inhibition: 10 mm
C. albicans; 15 μg mL^−1, 24 h
  Diameter of zone inhibition: 13 mm
Gram-negative bacteria
  Activity against Gram-negative bacteria: active

## 2-(5-(4-Chlorophenyl)-6-cyano-2-(2-hydroxyphenyl)-7-imino-2-methyl-1,2-dihydro-[1,2,4]triazolo[1,5-a]pyrimidin-3(7H)-yl)propanoic acid [Compound 8b]
[1]
  Diameter of zone inhibition: 8 mm
S. pyogenes (ATCC 19615); 15 μg mL^−1, 24 h
  Diameter of zone inhibition: 26 mm
S. aureus (ATCC 25923); 10 μg mL^−1, 24 h
  Diameter of zone inhibition: 12 mm
S. aureus (ATCC 25923); 15 μg mL^−1, 24 h
  Diameter of zone inhibition: 22 mm
VERO cells
  CC50: 125 µg/mL
[3]; K. pneumoniae, Table 4
  MIC: 25 µg/mL
[3]; [8]
  MIC: 25 µg/mL
[4]
  Diameter of zone inhibition: 27 mm
C. albicans; 10 μg mL^−1, 24 h
  Diameter of zone inhibition: 8 mm
C. albicans; 15 μg mL^−1, 24 h
  Diameter of zone inhibition: 10 mm
Gram-negative bacteria
  Activity against Gram-negative bacteria: active

## CC1(c2ccccc2O)Nn2c(nc(-c3ccc(Cl)cc3)c(C#N)c2=O)N1C(Cc1c[nH]c2ccccc12)C(=O)O (stereo not drawn) [Compound 9d, 2-(5-(4-Chlorophenyl)-6-cyano-2-(2-hydroxyphenyl)-2-methyl-7-oxo-1,2-dihydro-[1,2,4]triazolo[1,5-a]pyrimidin-3(7H)-yl)-3-(1H-indol-3-yl)propanoic acid]
[1]; Staphylococcus aureus, read-out: Diameter of zone inhibition
  zone of inhibition at 15 µg/mL: 29 mm
[5]; MDR clinical isolate, Table 2
  Activity against methicillin resistant S. aureus: remarkable activity
[5]; MRSA1, Table 3
  MIC: 12.5 µg/mL (≈ 22 µM)
[5]; MRSA1 vs VERO cells
  SI (selectivity index, CC50/MIC): 40
[5]; Staphylococcus aureus
  MIC: 12.5 µg/mL (≈ 22 µM)
S. pyogenes (ATCC 19615); Streptococcus pyogenes, ATCC19615, 24 h, read-out: Diameter of zone inhibition
  zone of inhibition at 10 µg/mL: 19 mm
[6]
  zone of inhibition at 10 µg/mL: 10 mm
S. aureus (ATCC 25923); Staphylococcus aureus, ATCC25923, 24 h, read-out: Diameter of zone inhibition
  zone of inhibition at 10 µg/mL: 20 mm
P. fluorescens (S 97); [9]
  zone of inhibition at 10 µg/mL: 12 mm
  zone of inhibition at 15 µg/mL: 23 mm
Gram-positive bacteria
  Activity against Gram-positive bacteria: active
[4]; Klebsiella pneumoniae, read-out: Diameter of zone inhibition
  zone of inhibition at 15 µg/mL: 11 mm
C. albicans; [10]
  zone of inhibition at 10 µg/mL: 7 mm
  zone of inhibition at 15 µg/mL: 8 mm
[7]
  MIC index (MBC/MIC): > 4
